ChEMBL document CHEMBL4024769, “Synthesis and Investigation of Photophysical and Biological Properties of Novel S-Containing Bacteriopurpurinimides” (J Med Chem, 2017)
Active and inactive are the calls of the source. The calls are words filed in the database; no cut-off is given here.

Columns and labels:
[1] = Phototoxicity against mouse S37 cells implanted in F1 mouse assessed as tumor growth inhibition at 5 mg/kg, iv preincubated for 30 mins with subsequent 150 J/cm2 irradiation measured on day 20 post irradiation relative to control; type: functional; details: S37, light or radiation study, read-out: TGI
Method in brief: (§1)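 S37 sarcoma mice treated on day 7 of tumor growth with compound iv; tumors 140–160 mm3 beforehand, droperidol 0.25 mg ip as anesthetic. LED irradiation at 800 ± 21 nm, 100 mW/cm2, 150 J/cm2, given 15 or 30 min after dosing. Controls got iv 0.9% NaCl. Volume = d1×d2×d3×0.52; TGI = […]×100%.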

[2] = Phototoxicity against rat Sarcoma M1 cells implanted in rat assessed as mitotic index at 2.5 mg/kg, ip administered as single dose on day 11 after inoculation followed by 300 J/cm2 irradiation after 2.5 to 3 hrs measured on day 3 post photodynamic therapy (reference value: 1.84 +/- 0.04%); type: functional
Method in brief: (§2)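 Rats with M1 sarcoma implanted subcutaneously in the left thigh were randomized on day 10, 25 per group. Single ip dose of 2.5 mg/kg on day 11; laser irradiation 2.5–3 h later at 810 nm, 0.51 W/cm2, 300 J/cm2, 10 min over a 1.5 cm field. Five rats sampled per time point for H&E histology, PCNA immunohistochemistry (1:200) and tumor volume. Untreated controls; Student's test, p < 0.05.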

[3] = Phototoxicity against rat Sarcoma M1 cells implanted in rat assessed as tumor volume at 2.5 mg/kg, ip administered as single dose on day 11 after inoculation followed by 300 J/cm2 irradiation after 2.5 to 3 hrs measured on day 12 post photodynamic therapy (reference value: 12 +/- 3 mm3); type: functional; method in brief: as §2
[4] = Phototoxicity against rat Sarcoma M1 cells implanted in rat assessed as mitotic index at 2.5 mg/kg, ip administered as single dose on day 11 after inoculation followed by 300 J/cm2 irradiation after 2.5 to 3 hrs measured on day 12 post photodynamic therapy (reference value: 1.9 +/- 0.2%); type: functional; method in brief: as §2
[5] = Phototoxicity against rat Sarcoma M1 cells implanted in rat assessed as volume of tumor necrotic zones at 2.5 mg/kg, ip administered as single dose on day 11 after inoculation followed by 300 J/cm2 irradiation after 2.5 to 3 hrs measured on day 3 post photodynamic therapy (reference value: 30 +/- 4%); type: functional
Method in brief: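 Rat M1 sarcoma was implanted subcutaneously in the left thigh, with randomisation on day 10. A single 2.5 mg/kg ip dose was given on day 11, then 810 nm laser (0.51 W/cm2, 300 J/cm2, 10 min) after 2.5−3 h. Tumours were sectioned on days 1, 3 and 12 after PDT (controls days 12, 14, 23), five animals per point. Parenchyma and necrotic zone volumes were estimated on hematoxylin and eosin staining.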

Sarcoma M1 = assay: Phototoxicity against rat Sarcoma M1 cells implanted in rat assessed as tumor vasculature disruption at 2.5 mg/kg, ip administered as single dose on day 11 post inoculation followed by 300 J/cm2 irradiation after 2.5 to 3 hrs measured on day 2 post photodynamic therapy by CD31 dependent immunoimgaing; type: functional, organism-based
[6] = Phototoxicity against mouse S37 cells implanted in F1 mouse assessed as tumor growth inhibition at 5 mg/kg, iv preincubated for 15 mins with subsequent 150 J/cm2 irradiation measured on day 8 post irradiation relative to control; type: functional; details: S37, light or radiation study, read-out: TGI; method in brief: as §1

| SMILES | inhibition in vivo at 5 mg/kg [1] [%] | Activity [2] [%] | Activity [3] [mm3] | Activity [4] [%] | Activity [5] [%] | Activity (Sarcoma M1) | inhibition in vivo at 5 mg/kg [6] [%] |
| --- | --- | --- | --- | --- | --- | --- | --- |
| CCCO/N=C(\C)c1c(C)c2cc3nc(c4c5[nH]c(cc6nc(cc1[nH]2)[C@@H](C)[C@@H]6CC)c(C)c5C(=O)N(OCCC)C4=O)[C@H](CCC(=O)NCCSSCCNC(=O)CC[C@@H]1c2nc(cc4[nH]c(cc5nc(cc6[nH]c7c2C(=O)N(OCCC)C(=O)c7c6C)[C@H](CC)[C@H]5C)c(/C(C)=N/OCCC)c4C)[C@H]1C)[C@H]3C | 100 | 1.84 | 0.44 | 1.78 | 77 | Active | – |
| CCCO/N=C(\C)c1c(C)c2cc3nc(c4c5[nH]c(cc6nc(cc1[nH]2)[C@H](C)[C@H]6CC)c(C)c5C(=O)N(OCCC)C4=O)[C@@H](CCC(=O)OC)[C@@H]3C | – | – | – | – | – | – | 100 |
